This is an account of results in ChEMBL document CHEMBL2331343 (Bioorg Med Chem, 2013).

The target in test [1] is T1, 5-hydroxytryptamine receptor 2A (Homo sapiens, UniProt P28223). Briefly: Inhibition of [3H]Ketanserin binding to 5-HT2A receptor (unknown origin) expressed in HEK293 cells at 10 uM by liquid scintillation counter relative to control. Format: cell-based. In short, it runs like this: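 Membranes of HEK293T stably transfected with 5-HT2A, […], incubated in duplicate 15 min at 37 °C with [3H]ketanserin in 50 mM Tris, 4 mM MgCl2, pH 7.4. […] GF/B filtration, cold wash, scintillation counting.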
T1 sequence (P28223 whole entry): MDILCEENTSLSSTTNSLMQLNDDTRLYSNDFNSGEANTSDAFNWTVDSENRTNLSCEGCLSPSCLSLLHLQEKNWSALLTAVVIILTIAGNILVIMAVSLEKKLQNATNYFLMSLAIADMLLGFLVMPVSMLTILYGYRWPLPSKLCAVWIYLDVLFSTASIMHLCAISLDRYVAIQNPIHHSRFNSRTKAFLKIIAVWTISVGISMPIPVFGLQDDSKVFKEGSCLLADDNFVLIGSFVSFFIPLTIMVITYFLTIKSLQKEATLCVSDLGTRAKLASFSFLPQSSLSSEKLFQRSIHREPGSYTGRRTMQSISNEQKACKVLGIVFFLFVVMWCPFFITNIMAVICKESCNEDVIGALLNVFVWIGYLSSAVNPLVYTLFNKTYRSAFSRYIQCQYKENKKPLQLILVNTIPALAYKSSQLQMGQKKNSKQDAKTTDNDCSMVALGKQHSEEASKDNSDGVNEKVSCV

Test [2] concerns the target T2, 5-hydroxytryptamine receptor 1A (Homo sapiens) (UniProt P08908).
T2 sequence (whole entry): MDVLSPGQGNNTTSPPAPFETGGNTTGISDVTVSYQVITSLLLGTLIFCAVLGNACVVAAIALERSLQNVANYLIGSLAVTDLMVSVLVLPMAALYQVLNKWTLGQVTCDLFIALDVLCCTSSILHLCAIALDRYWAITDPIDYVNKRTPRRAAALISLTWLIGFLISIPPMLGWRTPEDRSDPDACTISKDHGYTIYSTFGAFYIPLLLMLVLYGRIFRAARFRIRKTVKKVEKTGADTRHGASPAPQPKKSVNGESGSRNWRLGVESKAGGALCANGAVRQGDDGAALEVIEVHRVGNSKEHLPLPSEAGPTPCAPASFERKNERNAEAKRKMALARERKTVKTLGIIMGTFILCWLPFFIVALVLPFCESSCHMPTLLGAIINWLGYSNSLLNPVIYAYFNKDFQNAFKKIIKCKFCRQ
Put plainly: Inhibition of [3H]8-OH-DPAT binding to 5-HT1A receptor (unknown origin) expressed in HEK293 cells at 10 uM by liquid scintillation counter relative to control. Format: cell-based. The method, boiled down: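 Membranes of HEK293T stably transfected with 5-HT1A, […], incubated in duplicate 50 min at 30 °C with [3H]8-OH-DPAT in 50 mM Tris, 4 mM MgCl2, pH 7.4. Nonspecific binding with 10 μM WAY100635. Filtration on GF/B, cold Tris/EDTA wash, scintillation counting.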

In test [3] the target is T3, D(1A) dopamine receptor (Homo sapiens, UniProt P21728). Briefly: Inhibition of [3H]SCH23390 binding to dopamine D1 receptor (unknown origin) expressed in human HEK293 cells at 10 uM by liquid scintillation counter relative to control. Format: cell-based. The method, boiled down: (§1)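 Stably transfected HEK293T D1 membranes, […], duplicate incubation 50 min at 30 °C with [3H]SCH23390 in 50 mM Tris, 4 mM MgCl2, pH 7.4. Nonspecific binding with 10 μM SCH23390. GF/B filtration, scintillation counting.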
T3 sequence (P21728 whole entry): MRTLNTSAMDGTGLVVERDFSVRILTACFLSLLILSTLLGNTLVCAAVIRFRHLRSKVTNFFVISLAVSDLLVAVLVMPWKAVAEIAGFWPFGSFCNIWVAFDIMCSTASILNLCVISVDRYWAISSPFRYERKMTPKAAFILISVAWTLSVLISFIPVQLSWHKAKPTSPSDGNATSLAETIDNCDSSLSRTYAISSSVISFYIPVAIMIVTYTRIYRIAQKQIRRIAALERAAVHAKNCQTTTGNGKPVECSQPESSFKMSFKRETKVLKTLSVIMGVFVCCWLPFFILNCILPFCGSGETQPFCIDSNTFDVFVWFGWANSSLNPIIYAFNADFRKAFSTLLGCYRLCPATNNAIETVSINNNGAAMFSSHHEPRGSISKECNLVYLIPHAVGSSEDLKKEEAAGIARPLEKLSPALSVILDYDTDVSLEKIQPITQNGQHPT

For test [4], the target named is T4, D(2) dopamine receptor (Homo sapiens, UniProt P14416). The following applies: HEK293, at 10 µM.
T4 sequence (P14416 whole entry): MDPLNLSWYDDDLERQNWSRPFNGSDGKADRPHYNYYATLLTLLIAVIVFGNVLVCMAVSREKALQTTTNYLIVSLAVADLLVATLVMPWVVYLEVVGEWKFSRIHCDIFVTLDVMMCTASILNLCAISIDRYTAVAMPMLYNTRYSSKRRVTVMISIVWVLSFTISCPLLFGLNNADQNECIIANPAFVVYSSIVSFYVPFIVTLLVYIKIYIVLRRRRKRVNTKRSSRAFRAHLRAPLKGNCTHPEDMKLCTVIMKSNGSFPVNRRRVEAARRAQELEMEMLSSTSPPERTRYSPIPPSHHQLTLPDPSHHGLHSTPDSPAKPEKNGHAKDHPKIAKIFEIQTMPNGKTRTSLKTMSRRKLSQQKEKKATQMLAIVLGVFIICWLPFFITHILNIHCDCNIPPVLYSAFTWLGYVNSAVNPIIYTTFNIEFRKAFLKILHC
The target in test [5] is T3, D(1A) dopamine receptor. Briefly: Displacement of [3H]SCH23390 from dopamine D1 receptor (unknown origin) expressed in human HEK293 cells by liquid scintillation counter. In kind it is cell-based. The method, boiled down: as §1
In general terms: In a radioligand displacement assay an active substance lowers the binding of a labelled ligand.

For test [6], the target named is T1, 5-hydroxytryptamine receptor 2A. Put plainly: Displacement of [3H]Ketanserin from 5-HT2A receptor (unknown origin) expressed in HEK293 cells by liquid scintillation counter. In kind it is cell-based.
The target of test [7] is T5, 5-hydroxytryptamine receptor 1A (Homo sapiens, UniProt P08908).
T5 sequence (P08908 whole entry): T2 sequence (whole entry)
Briefly: Displacement of [3H]8-OH-DPAT from 5-HT1A receptor (unknown origin) expressed in HEK293 cells by liquid scintillation counter. Format: cell-based.

Test [8] addresses T4, D(2) dopamine receptor. Put plainly: Displacement of [3H]spiperone from dopamine D2 receptor (unknown origin) expressed in human HEK293 cells by liquid scintillation counter. Format: cell-based.

pKi: −log10 of the molar value. A value given as a limit tells only on which side of the number the result lay.

As for `COc1cc2c(cc1OC)[C@H]1Cc3ccc(O)c(OC)c3CN1CC2`, the inhibition (commonly the drop in the measured response relative to a control, in per cent) was determined as 27.9% in test [1], 65.5% in test [2], 54.4% in test [3] and 3.4% in test [4].
Take `COc1cc2c(cc1O)[C@@H]1Cc3ccc(OC)c(OC)c3CN1CC2`: the pKi (commonly −log10 of the Ki, conventionally taken in molar units) in test [5] is […]. The values for the inhibition in test [1], in test [2] and in test [3] were 40.5%, 71.1% and 99.2%, respectively.
Turning to `CN1CCc2cc(Cl)c(O)cc2C(c2ccccc2)C1` (centres undefined), the inhibition in test [3] came to 100%.
Regarding `COc1cc2c(cc1OC)[C@H]1Cc3ccc(OC)c(OC)c3CN1CC2`, the inhibition in test [1] is 29.7%; in test [2], 30.4%; in test [3], 39.8%; in test [4] it was 20.5%.
For the molecule `COc1cc2c(cc1O)CCN1Cc3c(ccc(O)c3OC)C[C@@H]21`, the pKi was under 5.30 in test [6], under 5.30 in test [7], 6.95 in test [8] and 6.70 in test [5]. Besides, the inhibition in test [1] came to 84%; in test [2], 76.7%; in test [3] it was 98.3%; in test [4], 94.2%.
`COc1ccc2c(c1)C[C@H]1c3cc(O)c(OC)cc3CCN1C2`: the figures for the inhibition in test [3] and in test [4] were 97.5% and 90%, respectively.
For `COc1ccc2c(c1O)CN1CCc3cc4c(cc3[C@@H]1C2)OCO4`, the values for the pKi in test [7], in test [8] and in test [5] were under 5.30, under 5.30 and 7.22, respectively. The inhibition in test [1] came out at 49.1%; in test [2] it was 82.8%; in test [3], 98.7%; in test [4] it was 78%.
On to `COc1cc2c(cc1O)[C@@H]1Cc3c(CO)c(OC)cc(OC)c3CN1CC2`, for which the pKi in test [7] was under 5.30. Also, the inhibition is 104% in test [3] and 94.8% in test [4].
For the molecule `COc1ccc2c(c1OC)CN1CCc3cc4c(cc3[C@@H]1C2)OCO4` [CANADINE], the pKi in test [7] is under 5.30; in test [8] it was 6.92; in test [5], 7.18. Further, the inhibition in test [1] turned out to be 46.6%; in test [2], 84.4%; in test [3], 98.3%; in test [4], 88.7%.
In the case of `COc1cc2c(cc1O)CCN1Cc3c(ccc(O)c3OC)C[C@H]21`, the inhibition in test [1] was found to be 13.9%; in test [2] it was 13.2%; in test [3], 67.1%; in test [4] it was 27.7%.
As for `COc1c(O)ccc2c1CN1CCc3cc4c(cc3[C@@H]1C2)OCC4`, the pKi in test [6] was 6.32; in test [7] it was under 5.30; in test [5], 8.12. In addition, the inhibition in test [1] was determined as 91.7%; in test [2], 79.5%; in test [3] it was 99.3%; in test [4], 63.9%.
For `NCCc1c[nH]c2ccc(O)cc12`, the inhibition in test [2] worked out at 100%.
Turning to `COc1cc2c(cc1OC)[C@@H]1Cc3ccc(OC)c(OC)c3CN1CC2` [TETRAHYDROPALMATINE], the pKi in test [7] is under 5.30; in test [8], under 5.30; in test [5], 6.64. The inhibition in test [1] amounted to 33%; in test [2] it was 84.9%; in test [3] it was 96.9%; in test [4] it was 85.4%.
For the molecule `COc1cc2c(cc1O)CCN1Cc3c(ccc(OC)c3OC)C[C@H]21`, the pKi in test [5] is 5.92. For the same molecule, the inhibition came out at 40.4% in test [1], 55.4% in test [2], 88.8% in test [3] and 71.5% in test [4].
Consider `COc1cc2c(cc1O)[C@@H]1Cc3cc(C)cc(C)c3CN1CC2`, for which the inhibition in test [3] stood at 99%; in test [4] it was 90.1%.
As to `COc1ccc2c(c1OC)CN1CCc3cc4c(cc3[C@H]1C2)OCO4`, the pKi in test [5] was under 5.30. The inhibition in test [1] worked out at 18.3%; in test [2], 34.5%; in test [3], 75.5%; in test [4], 26.6%.
For `COc1cc2c(cc1O)CCN1Cc3c(ccc(OC)c3OC)C[C@@H]21`, in that order: 6.51, 38%, 50.5%, 84.1% and 63.2%.
As to `COc1cc2c(cc1OC)[C@H]1Cc3ccc(OC)c(O)c3CN1CC2`, the inhibition in test [1] is 19.3%; in test [2] it was 6.2%; in test [3] it was 35.9%; in test [4], 1.5%.
In the case of `COc1cc2c(cc1O)[C@H]1Cc3ccc(OC)c(OC)c3CN1CC2`, in test [5], the pKi is […]. Further, the inhibition worked out at 40.6% in test [1], 64.2% in test [2] and 99.5% in test [3].
In turn, `COc1cc2c(cc1OC)[C@@H]1Cc3ccc(OC)c(O)c3CN1CC2` [TETRAHYDROPALMATRUBINE] gave a pKi in test [5] of 6.35. Further, the inhibition in test [1] was found to be 20%; in test [2] it was 30.5%; in test [3], 87.7%; in test [4], 22.7%.
For the molecule `COc1cc2c(cc1O)CCN1Cc3c(ccc(OC)c3O)C[C@@H]21`, the pKi is under 5.30 in test [8] and 6.28 in test [5]. For the same molecule, the inhibition worked out at 59.1% in test [1], 60.5% in test [2], 95.2% in test [3] and 79.8% in test [4].
In the case of `COc1c(O)ccc2c1CN1CCc3cc4c(cc3[C@H]1C2)OCO4`, the pKi in test [5] is 6.25. Also, the inhibition in test [1] was found to be 25.3%; in test [2], 63.6%; in test [3], 95.8%; in test [4], 40.5%.
For the molecule `COc1cc2c(c(OC)c1)CN1CCc3cc(OC)c(O)cc3[C@@H]1C2`, the inhibition in test [3] is 99.8%.
For the molecule `COc1cc2c(cc1O)CCN1Cc3c(ccc(OC)c3O)C[C@H]21`, the inhibition in test [1] came out at 36%; in test [2], 31.5%; in test [3], 49.4%; in test [4], 8.16%.
In turn, `COc1cc2c(cc1O)[C@@H]1Cc3cc4c(cc3CN1CC2)OCO4` had a negative-log Ki (pKi) in test [5] of 8.38. For the same molecule, the inhibition is 49.9% in test [1], 61% in test [2], 99.6% in test [3] and 100% in test [4].
For `COc1cc2c(cc1O)[C@H]1Cc3ccc(O)c(OC)c3CN1CC2`, in that order: 6.87, 16.4%, 53.6%, 94.4% and 53.7%.
For `COc1c(O)ccc2c1CN1CCc3cc4c(cc3[C@@H]1C2)OCCO4`, the figures for the pKi in test [6] and in test [7] were 6.44 and 6.68, respectively. Also, the inhibition in test [1] amounted to 97.3%; in test [2], 90.8%; in test [3], 22.6%; in test [4], 73.1%.
For the molecule `COc1cc2c(cc1O)[C@@H]1Cc3ccc(OC)c(O)c3CN1CC2` [SCOULERINE], the pKi is 6.67 in test [8] and 7.66 in test [5]. In addition, the inhibition in test [1] was 20.9%; in test [2], 14.2%; in test [3], 99.1%; in test [4], 93.4%.
Regarding `COc1cc2c(cc1O)[C@H]1Cc3ccc(OC)c(O)c3CN1CC2`, the pKi in test [5] is 6.28. The inhibition in test [1] is 26.3%; in test [2] it was 2%; in test [3] it was 84.5%; in test [4], 31.8%.
In the case of `O=C(CCCN1CCC2(CC1)C(=O)NCN2c1ccccc1)c1ccc(F)cc1`, the inhibition in test [1] and in test [4] was 100% each time.
Take `COc1cc2c(cc1O)[C@@H]1Cc3ccc(O)c(OC)c3CN1CC2` [STEPHOLIDINE]: the results for the pKi in test [7], in test [8] and in test [5] were under 5.30, 7.96 and 8.47, respectively. In addition, the inhibition in test [3] came out at 99.8%; in test [4], 97.5%.
In test [5], `COc1ccc2c(c1O)CN1CCc3cc4c(cc3[C@H]1C2)OCO4` gave a pKi of under 5.30. Further, the inhibition in test [1] came out at 10.9%; in test [2] it was 25.5%; in test [3], 78.9%; in test [4], 20.4%.
